Reference: ChEMBL document CHEMBL1129958, “Synthesis and antiviral activity of certain 5'-modified analogs of 2,5,6-trichloro-1-(beta-D-ribofuranosyl)benzimidazole” (J Med Chem, 1997)

Each compound was assayed on Human betaherpesvirus 5 (assay: In vitro antiviral activity against HCMV (Towne strain) in HFF (human fibroblast) cells.). Settings: Human betaherpesvirus 5, HFF.
Type: functional, organism-based
Summary of the method: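 HFF monolayers in 24-well dishes infected with about 100 PFU HCMV/cm2 of cell sheet. After adsorption, compound in growth medium added to duplicate wells at four to eight concentrations. Incubated 7 days at 37 °C, fixed and stained with crystal violet, microscopic plaques counted. Percent plaque reduction against no-drug wells regressed on log concentration to give IC50.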

Question: Which IC50 does the source give for `CCCCOC[C@H]1OC(n2c(Cl)nc3cc(Cl)c(Cl)cc32)[C@H](O)[C@@H]1O` (stereo partly drawn) here?
Answer: The IC50 was 14.2 µM.

Question: `O[C@@H]1[C@@H](CBr)OC(n2c(Cl)nc3cc(Cl)c(Cl)cc32)[C@@H]1O` (stereo partly drawn) was tested. Which IC50 did it give?
Answer: The IC50 was 1.5 µM.

Question: With `CSC[C@H]1OC(n2c(Cl)nc3cc(Cl)c(Cl)cc32)[C@H](O)[C@@H]1O` (stereo partly drawn) as the compound, how does the IC50 read?
Answer: The IC50 was 4.5 µM.

Question: For `O[C@@H]1[C@@H](CCl)OC(n2c(Cl)nc3cc(Cl)c(Cl)cc32)[C@@H]1O` (stereo partly drawn), which IC50 is on record?
Answer: The IC50 was 1 µM.

Question: For `COC[C@H]1OC(n2c(Cl)nc3cc(Cl)c(Cl)cc32)[C@H](O)[C@@H]1O` (stereo partly drawn), which IC50 is on record?
Answer: The IC50 was 3 µM.

Question: How did the IC50 turn out when `Nc1nc2c(ncn2COC(CO)CO)c(=O)[nH]1` [GANCICLOVIR] was run?
Answer: Its IC50 is 7.4 µM.

The compounds below were run on Human betaherpesvirus 5 (assay: In vitro reduction in yield of Towne strain of HCMV in HFF (human fibroblast) cells.). Settings: Human betaherpesvirus 5, HFF.
Type: functional
Summary of the method: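 HFF in 96-well plates infected with HCMV Towne at MOI 0.5-1 PFU/cell. After adsorption, compound given in duplicate, serially diluted 1:3 from 100 to 0.14 µM. After 7 days at 37 °C, one freeze-thaw cycle, then progeny titred by 1:3 serial dilution on fresh HFF monolayers with plaque counts. IC90 taken from regression of percent inhibition against log concentration.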

Question: `O[C@@H]1[C@@H](CBr)OC(n2c(Cl)nc3cc(Cl)c(Cl)cc32)[C@@H]1O` (stereo partly drawn) was tested. Which IC90 did it give?
Answer: Its IC90 is 0.5 µM.

Question: With `COC[C@H]1OC(n2c(Cl)nc3cc(Cl)c(Cl)cc32)[C@H](O)[C@@H]1O` (stereo partly drawn) as the compound, how does the IC90 read?
Answer: Its IC90 is 2 µM.

Question: How did the IC90 turn out when `Nc1nc2c(ncn2COC(CO)CO)c(=O)[nH]1` [GANCICLOVIR] was run?
Answer: The IC90 was 1.6 µM.

These compounds were tested on Human betaherpesvirus 5 (assay: Antiviral activity was determined against Towne strain of HCMV by Plaque and yield reduction test (Averaged results from duplicate or triplicate experiments)). Settings: not given.
Type: functional

Question: `O[C@@H]1[C@@H](CCl)OC(n2c(Cl)nc3cc(Cl)c(Cl)cc32)[C@@H]1O` (stereo partly drawn) was tested. Which IC90 did it give?
Answer: Its IC90 is 0.52 µM.

These compounds were tested on HFF (assay: Visual cytotoxicity was scored on Human foreskin fibroblasts (HFF cells) at the time of plaque enumeration.). Settings: not given.
Type: functional, cell-based
Summary of the method: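 Stationary HFF cells from the plaque assays, not affected by virus, inspected microscopically for cytotoxicity at the time of plaque counting.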

Question: With `CCCCOC[C@H]1OC(n2c(Cl)nc3cc(Cl)c(Cl)cc32)[C@H](O)[C@@H]1O` (stereo partly drawn) as the compound, how does the IC50 read?
Answer: The IC50 was 32 µM.

Question: Which IC50 does the source give for `O[C@@H]1[C@@H](CBr)OC(n2c(Cl)nc3cc(Cl)c(Cl)cc32)[C@@H]1O` (stereo partly drawn) here?
Answer: The IC50 was 32 µM.

Question: How did the IC50 turn out when `CSC[C@H]1OC(n2c(Cl)nc3cc(Cl)c(Cl)cc32)[C@H](O)[C@@H]1O` (stereo partly drawn) was run?
Answer: The IC50 was 32 µM.

Question: `O[C@@H]1[C@@H](CCl)OC(n2c(Cl)nc3cc(Cl)c(Cl)cc32)[C@@H]1O` (stereo partly drawn) was tested. Which IC50 did it give?
Answer: Its IC50 is 32 µM.

Question: For `COC[C@H]1OC(n2c(Cl)nc3cc(Cl)c(Cl)cc32)[C@H](O)[C@@H]1O` (stereo partly drawn), which IC50 is on record?
Answer: Its IC50 is 32 µM.

Question: For `Nc1nc2c(ncn2COC(CO)CO)c(=O)[nH]1` [GANCICLOVIR], which IC50 is on record?
Answer: Its IC50 is greater than 100 µM.

What follows are compounds tested on Human alphaherpesvirus 1 (assay: In vitro antiviral activity against HSV-1 virus in BSC-1 (monkey kidney) cells.). Settings: Human alphaherpesvirus 1, BSC-1.
Type: functional, organism-based
Summary of the method: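 BSC-1 cells, 10 000/well in MEM(E) with 10% calf serum, incubated overnight at 37 °C. Drug added in quadruplicate together with HSV-1 KOS at 100 PFU/well and incubated 3 days. Read-out by ELISA with HRP-conjugated rabbit anti-HSV-1 and TMB substrate, absorbance at 450 and 570 nm. Percent absorbance reduction against virus-only wells regressed on log concentration for IC50.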

Question: `CCCCOC[C@H]1OC(n2c(Cl)nc3cc(Cl)c(Cl)cc32)[C@H](O)[C@@H]1O` (stereo partly drawn) was tested. Which IC50 did it give?
Answer: The IC50 was greater than 100 µM.

Question: For `O[C@@H]1[C@@H](CBr)OC(n2c(Cl)nc3cc(Cl)c(Cl)cc32)[C@@H]1O` (stereo partly drawn), which IC50 is on record?
Answer: Its IC50 is greater than 100 µM.

Question: With `CSC[C@H]1OC(n2c(Cl)nc3cc(Cl)c(Cl)cc32)[C@H](O)[C@@H]1O` (stereo partly drawn) as the compound, how does the IC50 read?
Answer: Its IC50 is greater than 100 µM.

Question: With `O[C@@H]1[C@@H](CCl)OC(n2c(Cl)nc3cc(Cl)c(Cl)cc32)[C@@H]1O` (stereo partly drawn) as the compound, how does the IC50 read?
Answer: The IC50 was greater than 100 µM.

Question: Which IC50 does the source give for `COC[C@H]1OC(n2c(Cl)nc3cc(Cl)c(Cl)cc32)[C@H](O)[C@@H]1O` (stereo partly drawn) here?
Answer: The IC50 was greater than 100 µM.

Question: How did the IC50 turn out when `Nc1nc2c(ncn2COC(CO)CO)c(=O)[nH]1` [GANCICLOVIR] was run?
Answer: Its IC50 is 3.5 µM.

The compounds below were run on KB (assay: In vitro inhibition of KB (human carcinoma) cell growth.). Settings: not given.
Type: functional, cell-based
Summary of the method: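 KB cells, 3000–5000/well, incubated overnight at 37 °C. Compound added in quadruplicate at six to eight concentrations for 48 h (about two population doublings). Cells fixed in 95% ethanol, stained with 0.1% crystal violet, dye eluted with acidified ethanol and read at 570 nm. IC50 from regression against log concentration.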

Question: Which IC50 does the source give for `CCCCOC[C@H]1OC(n2c(Cl)nc3cc(Cl)c(Cl)cc32)[C@H](O)[C@@H]1O` (stereo partly drawn) here?
Answer: Its IC50 is 60 µM.

Question: Which IC50 does the source give for `O[C@@H]1[C@@H](CBr)OC(n2c(Cl)nc3cc(Cl)c(Cl)cc32)[C@@H]1O` (stereo partly drawn) here?
Answer: The IC50 was 90 µM.

Question: How did the IC50 turn out when `CSC[C@H]1OC(n2c(Cl)nc3cc(Cl)c(Cl)cc32)[C@H](O)[C@@H]1O` (stereo partly drawn) was run?
Answer: Its IC50 is greater than 100 µM.

Question: Which IC50 does the source give for `O[C@@H]1[C@@H](CCl)OC(n2c(Cl)nc3cc(Cl)c(Cl)cc32)[C@@H]1O` (stereo partly drawn) here?
Answer: Its IC50 is 90 µM.

Question: How did the IC50 turn out when `COC[C@H]1OC(n2c(Cl)nc3cc(Cl)c(Cl)cc32)[C@H](O)[C@@H]1O` (stereo partly drawn) was run?
Answer: The IC50 was 90 µM.

Question: Which IC50 does the source give for `Nc1nc2c(ncn2COC(CO)CO)c(=O)[nH]1` [GANCICLOVIR] here?
Answer: Its IC50 is greater than 100 µM.

Each compound was assayed on L1210 (assay: Effect of initial screen concentration of 100 uM on the growth of L1210 Murine Leukemia cells). Settings: not given.
Type: functional, Mus musculus
Summary of the method: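 L1210 mouse leukemia cells in RPMI 1640 with 10% heat-inactivated horse serum, 2000 cells/well. Compound added the next day and incubated 3 days. Growth read by MTS tetrazolium reduction optical density as percent of control. Screen at 100 µM, or the solubility limit; value is the mean of two or three experiments.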

Question: For `CCCCOC[C@H]1OC(n2c(Cl)nc3cc(Cl)c(Cl)cc32)[C@H](O)[C@@H]1O` (stereo partly drawn), which Control is on record?
Answer: Its Control is 64%.

Question: Which Control does the source give for `O[C@@H]1[C@@H](CBr)OC(n2c(Cl)nc3cc(Cl)c(Cl)cc32)[C@@H]1O` (stereo partly drawn) here?
Answer: Its Control is 54%.

Question: `CSC[C@H]1OC(n2c(Cl)nc3cc(Cl)c(Cl)cc32)[C@H](O)[C@@H]1O` (stereo partly drawn) was tested. Which Control did it give?
Answer: Its Control is 73%.

Question: `O[C@@H]1[C@@H](CCl)OC(n2c(Cl)nc3cc(Cl)c(Cl)cc32)[C@@H]1O` (stereo partly drawn) was tested. Which Control did it give?
Answer: The Control was 73%.

Question: Which Control does the source give for `COC[C@H]1OC(n2c(Cl)nc3cc(Cl)c(Cl)cc32)[C@H](O)[C@@H]1O` (stereo partly drawn) here?
Answer: Its Control is 4%.

These compounds were tested on L1210 (assay: concentration required to decrease the cell density in the treated cultures to one-half of the control was measured on L1210 murine Leukemia cells (in vitro)). Settings: Mus musculus.
Type: functional, cell-based
Summary of the method: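 L1210 cells, 2000/well, given compound the day after plating and incubated 3 days; cell density read by MTS reduction. Concentration–response in two independent experiments. IC50 is the concentration that halves cell density relative to control, averaged over the two experiments.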

Question: With `CCCCOC[C@H]1OC(n2c(Cl)nc3cc(Cl)c(Cl)cc32)[C@H](O)[C@@H]1O` (stereo partly drawn) as the compound, how does the IC50 read?
Answer: Its IC50 is greater than 100 µM.

Question: How did the IC50 turn out when `O[C@@H]1[C@@H](CBr)OC(n2c(Cl)nc3cc(Cl)c(Cl)cc32)[C@@H]1O` (stereo partly drawn) was run?
Answer: The IC50 was 100 µM.

Question: How did the IC50 turn out when `CSC[C@H]1OC(n2c(Cl)nc3cc(Cl)c(Cl)cc32)[C@H](O)[C@@H]1O` (stereo partly drawn) was run?
Answer: The IC50 was greater than 100 µM.

Question: With `O[C@@H]1[C@@H](CCl)OC(n2c(Cl)nc3cc(Cl)c(Cl)cc32)[C@@H]1O` (stereo partly drawn) as the compound, how does the IC50 read?
Answer: The IC50 was greater than 100 µM.

Question: `COC[C@H]1OC(n2c(Cl)nc3cc(Cl)c(Cl)cc32)[C@H](O)[C@@H]1O` (stereo partly drawn) was tested. Which IC50 did it give?
Answer: Its IC50 is 60 µM.
